Key:
MEK1–NL + BRAF-V600E = MEK1–NL + BRAF-V600E (Homo sapiens, UniProt Q02750); assay: MEK1–NL NanoBRET coexpression assay with BRAF-V600E; assay type: binding; settings: 1 μM Tram-bo
MEK1–BRAF = MEK1–BRAF (Homo sapiens, UniProt Q02750); assay: Co-IP of MEK1 and FLAG-tagged BRAF from treated HEK293T cells; assay type: cell-based; settings: 1 μM compound, 24 h
Summary of the method: (§1)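 HEK293T cells (350,000/well) were transfected 24 h after seeding using Fugene HD. FLAG-BRAF or FLAG-KSR1 was given at 1 μg ml−1 for FLAG pulldown, or 0.5 μg ml−1 for endogenous MEK1 pulldown, each with 9 μg ml−1 carrier DNA. After 24 h, cells got 1 μM compound (0.1% DMSO) for 24 h. 100 μg of lysate was captured on anti-FLAG, anti-MEK1 or normal IgG beads (1 h, 4 °C), then eluted and western blotted for BRAF, MEK1 and FLAG.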

MEK1–KSR1 = MEK1–KSR1 (Homo sapiens, UniProt Q02750); assay: Co-IP of MEK1 and FLAG-tagged KSR1 from treated HEK293T cells; assay type: cell-based; settings: 1 μM compound, 24 h
Summary of the method: as §1

[1] = biological target: 14–3–3–NL + MEK1 + BRAF-R509H (Homo sapiens, UniProt Q02750); assay: 14–3–3–NL NanoBRET assay with dimer mutant BRAF-R509H; assay type: binding; settings: 14–3–3–NL–Tram-bo assay configuration
[2] = biological target: 14–3–3–NL + MEK1 + KSR1-R665H (Homo sapiens, UniProt Q02750); assay: 14–3–3–NL NanoBRET assay with dimer mutant KSR1-R665H; assay type: binding; settings: 14–3–3–NL–Tram-bo assay configuration
[3] = biological target: 14–3–3–NL + MEK1 + CRAF-R401H (Homo sapiens, UniProt Q02750); assay: 14–3–3–NL NanoBRET assay with dimer mutant CRAF-R401H; assay type: binding; settings: 14–3–3–NL–Tram-bo assay configuration

CNS(=O)(=O)Nc1nccc(Cc2c(C)c3ccc(Oc4ncccn4)cc3oc2=O)c1F [CH5126766]
decrease in potency (calculated Ki) with BRAF-V600E versus WT BRAF (MEK1–NL + BRAF-V600E): ~ 100 fold | effect on MEK1–BRAF interaction (co-IP) (MEK1–BRAF): stabilized | effect on MEK1–KSR1 interaction (co-IP) (MEK1–KSR1): stabilized | change in potency, BRAF-R509H versus BRAF [1]: insensitive

O=C(c1ccc(F)c(F)c1Nc1ccc(I)cc1F)N1CC(O)([C@@H]2CCCCN2)C1 [cobimetinib]
change in potency, BRAF-R509H versus BRAF [1]: significant increase in potency | change in potency, KSR1-R665H versus KSR1 [2]: decrease in potency

CC(=O)Nc1cccc(-n2c(=O)n(C3CC3)c(=O)c3c(Nc4ccc(I)cc4F)n(C)c(=O)c(C)c32)c1 [trametinib]
effect on MEK1–BRAF interaction (co-IP) (MEK1–BRAF): specifically reduced | change in potency, BRAF-R509H versus BRAF [1]: insensitive | change in potency, KSR1-R665H versus KSR1 [2]: small but significant decrease in potency

trametiglue
effect on MEK1–BRAF interaction (co-IP) (MEK1–BRAF): stabilized | effect on MEK1–KSR1 interaction (co-IP) (MEK1–KSR1): stabilized | change in potency, BRAF-R509H versus BRAF [1]: insensitive | change in potency, CRAF-R401H versus CRAF [3]: decrease in potency | change in potency, KSR1-R665H versus KSR1 [2]: decrease in potency

Source: paper PMC10948974 (Nature chemical biology, 2023)
